Key:
eIF4A [1] = molecular target: T1, eIF4A (Homo sapiens, UniProt P60842); test: malachite green eIF4A ATPase assay; assay type: biochemical; conditions: for inhibition of eIF4A ATPase activity (IC50): 8-point dose-response, 500 nM eIF4A, 250 µM ATP
DDX39A = DDX39A (Homo sapiens, UniProt O00148); test: ATPase dose-response against DDX39A; assay type: biochemical; conditions: 8-point dose-response
A549 lung cancer cells = test: MTT cytotoxicity, A549; assay type: cell-based; conditions: 8-point dose response
How it was run: (§1)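 Cells exposed to an 8-point dose-response of test compound; viability read by MTT. Percent survival plotted against compound concentration on semi-log axes, and LD50 taken from that curve.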

[2] = tested on: MDA-MA-468 breast cancer cells; test: MTT cytotoxicity, MDA-MA-468; assay type: cell-based; conditions: MDA-MA-468, MTT, 8-point dose response
How it was run: as §1

NCI-60 panel = conditions: cited from earlier work
eIF4A [3] = molecular target: T1, eIF4A; test: fluorescence-dequenching eIF4A helicase assay; assay type: biochemical; conditions: 100 µM compound, relative to DMSO control, eIF4B and ATP
How it was run: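 RNA unwinding assay: a fluorescently labelled RNA strand is annealed to a template beside a black-hole quencher. Adding eIF4A, eIF4B and ATP releases the strand and dequenches the fluorophore. A large excess of blank template prevents reannealing. Test compounds used at 100 μM.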

[4] = cited from earlier work

T1 sequence (P60842 whole entry): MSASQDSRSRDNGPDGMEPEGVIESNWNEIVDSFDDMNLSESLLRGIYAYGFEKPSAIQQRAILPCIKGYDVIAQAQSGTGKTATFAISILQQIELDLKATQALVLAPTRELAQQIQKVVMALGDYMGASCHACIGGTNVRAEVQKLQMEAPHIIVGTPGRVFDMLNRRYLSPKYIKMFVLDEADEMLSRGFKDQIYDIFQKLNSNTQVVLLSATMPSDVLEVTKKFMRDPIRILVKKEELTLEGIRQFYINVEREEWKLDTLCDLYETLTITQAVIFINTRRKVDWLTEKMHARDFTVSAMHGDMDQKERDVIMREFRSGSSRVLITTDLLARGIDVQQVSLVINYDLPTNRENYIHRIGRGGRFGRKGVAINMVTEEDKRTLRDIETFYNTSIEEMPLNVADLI
DDX39A, sequence (O00148 whole entry, species assumed): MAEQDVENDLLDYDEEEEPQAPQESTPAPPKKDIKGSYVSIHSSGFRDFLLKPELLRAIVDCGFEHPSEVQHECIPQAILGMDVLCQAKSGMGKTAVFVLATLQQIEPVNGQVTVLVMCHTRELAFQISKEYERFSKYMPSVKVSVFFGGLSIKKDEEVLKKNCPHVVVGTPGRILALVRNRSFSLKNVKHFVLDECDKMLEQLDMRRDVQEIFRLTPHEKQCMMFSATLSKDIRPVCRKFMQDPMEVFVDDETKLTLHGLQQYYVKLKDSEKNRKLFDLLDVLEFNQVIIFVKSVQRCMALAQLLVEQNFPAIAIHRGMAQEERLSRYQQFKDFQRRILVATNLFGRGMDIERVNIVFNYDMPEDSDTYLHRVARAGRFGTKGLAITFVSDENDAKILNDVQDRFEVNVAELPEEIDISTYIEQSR

SMILES	inhibition of eIF4A ATPase activity (IC50) (eIF4A [1])	inhibition of DDX39A (DDX39A)	LD50 (A549 lung cancer cells) [µM]	LD50 [2] [µM]	activity against the NCI-60 panel (NCI-60 panel)	Ki (eIF4A [1]) [µM]	inhibition of eIF4A helicase activity (eIF4A [3])	antibiotic activity [4]
CC(C)=C[C@@H]1C[C@H](C)c2c(O)cc(C)c3c2C1=C(C)C(=O)C3=O [Compound 1, elisabatin A]	single-digit	modest inhibition	40.2	35.2	only modest activity			
C=C1CC[C@@](C)(c2cc(Br)c(C)cc2O)[C@H]1C [Compound 2, allolaurinterol]	single-digit		41.4	31.7		3.86	near complete inhibition	antibiotic activity
C[C@H]1C[C@@]2(O[C@H]3C[C@H]4[C@@H]5CC[C@H]6C[C@H](O)CC[C@]6(C)[C@H]5[C@@H](O)C[C@]4(C)[C@H]3[C@@]2(C)O)OC1(C)C [Compound 3, hippuristanol, reference compound]							near complete inhibition	

Reference: article PMC5593424 (Bioorganic & medicinal chemistry letters, 2017)
